A value given as a limit tells only on which side of the number the result lay.

The target of one assay is T1, Papain (Carica papaya, UniProt P00784).
T1 sequence (P00784 whole entry): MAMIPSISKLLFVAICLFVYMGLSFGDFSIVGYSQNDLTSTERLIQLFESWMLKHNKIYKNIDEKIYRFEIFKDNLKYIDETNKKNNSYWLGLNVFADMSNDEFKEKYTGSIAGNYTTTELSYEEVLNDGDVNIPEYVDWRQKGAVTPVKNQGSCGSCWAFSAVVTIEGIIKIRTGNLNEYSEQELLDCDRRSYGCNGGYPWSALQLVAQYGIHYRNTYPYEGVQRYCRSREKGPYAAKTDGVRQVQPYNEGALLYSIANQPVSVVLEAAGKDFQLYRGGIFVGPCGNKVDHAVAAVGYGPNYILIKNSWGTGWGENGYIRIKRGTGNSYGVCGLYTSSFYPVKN
Briefly: Inhibition of Carica papaya papain by microtiter plate spectrofluorimetry.
For orientation: Ki means a dissociation constant, usually derived from enzyme kinetics or from competition with a known ligand. Low readings indicate a stronger hold on the target, high ones a looser hold on the target. `CCCCCN(C#N)N(C)C(=O)[C@H](Cc1ccccc1)NC(=O)OCc1ccccc1`: the affinity, expressed as Ki, was 10 nM.

`C[C@@H](C#N)NC(=O)[C@H](Cc1ccccc1)NC(=O)OCc1ccccc1` yielded a Ki of 2200 nM.

For `C[C@@H](C#N)N(C)C(=O)[C@H](Cc1ccccc1)NC(=O)OCc1ccccc1`, affinity was put at a Ki of 750000 nM.

`CN(C(=O)[C@H](Cc1ccccc1)NC(=O)OCc1ccccc1)N(C#N)Cc1ccccc1` returned a Ki of 42 nM.

Compound `CN(C(=O)[C@H](Cc1ccccc1)NC(=O)OCc1ccccc1)N(C#N)CCc1ccccc1` came in with a Ki of 6.3 nM.

Turning to `CN(C#N)N(C)C(=O)[C@H](Cc1ccccc1)NC(=O)OCc1ccccc1`, the Ki was 3.9 nM.

In turn, `CC(C)C[C@H](NC(=O)OCc1ccccc1)C(=O)N(C)N(C)C#N` displayed an inhibition constant Ki of 8.2 nM.

Tested on in a further assay: not listed separately
Description: Inhibition of Plasmodium falciparum recombinant falcipain-3 by microtiter plate spectrofluorimetry.
By IC50 is commonly meant the midpoint of a concentration-inhibition curve. Take `CCCCCN(C#N)N(C)C(=O)[C@H](Cc1ccccc1)NC(=O)OCc1ccccc1`: the IC50 was 110 nM.

For `C[C@@H](C#N)NC(=O)[C@H](Cc1ccccc1)NC(=O)OCc1ccccc1`, the IC50 was found to be 16000 nM.

Turning to `C[C@@H](C#N)N(C)C(=O)[C@H](Cc1ccccc1)NC(=O)OCc1ccccc1`, the IC50 is over 50000 nM.

For the compound `CN(C(=O)[C@H](Cc1ccccc1)NC(=O)OCc1ccccc1)N(C#N)Cc1ccccc1`, the 50% inhibitory concentration (IC50) was determined as 1600 nM.

In the case of `CN(C(=O)[C@H](Cc1ccccc1)NC(=O)OCc1ccccc1)N(C#N)CCc1ccccc1`, the IC50 amounted to 300 nM.

For the compound `CN(C#N)N(C)C(=O)[C@H](Cc1ccccc1)NC(=O)OCc1ccccc1`, the IC50 came out at 18000 nM.

Take `CC(C)C[C@H](NC(=O)OCc1ccccc1)C(=O)N(C)N(C)C#N`: the IC50 stood at 1900 nM.

Tested on in another assay: not listed separately
Description: Inhibition of Plasmodium falciparum recombinant falcipain-2 by microtiter plate spectrofluorimetry.
In the case of `CCCCCN(C#N)N(C)C(=O)[C@H](Cc1ccccc1)NC(=O)OCc1ccccc1`, the IC50 was 310 nM.

`C[C@@H](C#N)NC(=O)[C@H](Cc1ccccc1)NC(=O)OCc1ccccc1`: the IC50 worked out at 28000 nM.

Turning to `C[C@@H](C#N)N(C)C(=O)[C@H](Cc1ccccc1)NC(=O)OCc1ccccc1`, the IC50 was over 50000 nM.

For the compound `CN(C(=O)[C@H](Cc1ccccc1)NC(=O)OCc1ccccc1)N(C#N)Cc1ccccc1`, the IC50 was found to be 1000 nM.

Turning to `CN(C(=O)[C@H](Cc1ccccc1)NC(=O)OCc1ccccc1)N(C#N)CCc1ccccc1`, the half-inhibitory concentration (IC50) stood at 430 nM.

Regarding `CN(C#N)N(C)C(=O)[C@H](Cc1ccccc1)NC(=O)OCc1ccccc1`, the half-maximal inhibitory concentration (IC50) stood at 570 nM.

As for `CC(C)C[C@H](NC(=O)OCc1ccccc1)C(=O)N(C)N(C)C#N`, the IC50 is 59 nM.

Another assay has as its system Plasmodium falciparum. Description: Antimalarial activity against Plasmodium falciparum Dd2 infected in erythrocytes assessed as inhibition of [3H]hypoxanthine incorporation by microbeta liquid scintillation counter. The assay is classed as functional, organism-based. In short, it runs like this: (§1)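 Growth inhibition was measured by a standard isotopic assay on cultured P. falciparum-infected erythrocytes, with results reported as IC50 values.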
As to `CCCCCN(C#N)N(C)C(=O)[C@H](Cc1ccccc1)NC(=O)OCc1ccccc1`, the IC50 is 2.1 µM.

For the compound `C[C@@H](C#N)NC(=O)[C@H](Cc1ccccc1)NC(=O)OCc1ccccc1`, the IC50 is over 25 µM.

As to `C[C@@H](C#N)N(C)C(=O)[C@H](Cc1ccccc1)NC(=O)OCc1ccccc1`, the IC50 was over 25 µM.

Consider `CN(C(=O)[C@H](Cc1ccccc1)NC(=O)OCc1ccccc1)N(C#N)Cc1ccccc1`, for which the IC50 came to 7.5 µM.

Take `CN(C(=O)[C@H](Cc1ccccc1)NC(=O)OCc1ccccc1)N(C#N)CCc1ccccc1`: the IC50 was determined as 3.6 µM.

Turning to `CN(C#N)N(C)C(=O)[C@H](Cc1ccccc1)NC(=O)OCc1ccccc1`, the IC50 was 15 µM.

With `CC(C)C[C@H](NC(=O)OCc1ccccc1)C(=O)N(C)N(C)C#N`, the IC50 turned out to be 18 µM.

In a further assay the test system is Plasmodium falciparum. Briefly: Antimalarial activity against Plasmodium falciparum 3D7 infected in erythrocytes assessed as inhibition of [3H]hypoxanthine incorporation by microbeta liquid scintillation counter. The assay is classed as functional, organism-based. In short, it runs like this: as §1
For the compound `CCCCCN(C#N)N(C)C(=O)[C@H](Cc1ccccc1)NC(=O)OCc1ccccc1`, the half-maximal inhibitory concentration (IC50) was 2.9 µM.

Regarding `C[C@@H](C#N)NC(=O)[C@H](Cc1ccccc1)NC(=O)OCc1ccccc1`, the IC50 is over 25 µM.

As to `C[C@@H](C#N)N(C)C(=O)[C@H](Cc1ccccc1)NC(=O)OCc1ccccc1`, the IC50 is over 25 µM.

With `CN(C(=O)[C@H](Cc1ccccc1)NC(=O)OCc1ccccc1)N(C#N)Cc1ccccc1`, the IC50 turned out to be 7.1 µM.

Take `CN(C(=O)[C@H](Cc1ccccc1)NC(=O)OCc1ccccc1)N(C#N)CCc1ccccc1`: the IC50 came to 5.3 µM.

On to `CN(C#N)N(C)C(=O)[C@H](Cc1ccccc1)NC(=O)OCc1ccccc1`, for which the IC50 came to 9.8 µM.

`CC(C)C[C@H](NC(=O)OCc1ccccc1)C(=O)N(C)N(C)C#N`: the IC50 turned out to be 16 µM.

The values are drawn from ChEMBL document CHEMBL1153118, “Antimalarial activity of azadipeptide nitriles” (Bioorg Med Chem Lett, 2010).
